From ChEMBL document CHEMBL1926550, “Synthesis and antibacterial activity of naphthyridone derivatives containing mono/difluoro-methyloxime pyrrolidine scaffolds” (2012)
In brackets after ≈: the same amount, converted by molar mass.

These compounds were tested on Staphylococcus epidermidis (assay: Antibacterial activity against methicillin-sensitive Staphylococcus epidermidis 10-2 after 18 hrs by two fold serial dilution method). Settings: 10-2, 18 h.
Assay type: functional
Method in brief: (§1)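 Agar two-fold serial dilution in melted Mueller-Hinton agar, final concentrations 128 down to 0.008 μg/mL. Plates inoculated with 10⁴ cfu and incubated at 35 °C for 18 h. MIC taken as the lowest concentration giving no visible growth on the plate.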

SMILES | MIC
NCC1CN(c2nc3c(cc2F)c(=O)c(C(=O)O)cn3C2CC2)C/C1=N\OCF (racemic) | 64 µg/mL (≈ 157 µM)

Each compound was assayed on Staphylococcus epidermidis (assay: Antibacterial activity against methicillin-resistant Staphylococcus epidermidis 10-4 infected KM mouse systemic infection model assessed as decrease in mouse mortality administered orally twice after 1 and 4 hrs post infection measured up to 7 days). Settings: 10-4, po.
Assay type: functional
Method in brief: (§2)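 Strains grown on MH agar at 35 °C for 18 h, suspended in gastric mucin. Male KM mice (19–21 g), groups of 10, infected intraperitoneally with 0.5 mL at 5–10× MLD. Four oral dose levels per drug at 1 and 4 h post infection. Mortality followed 7 days; ED50 with 95% confidence limits by Bliss method.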

SMILES | ED50
NCC1CN(c2nc3c(cc2F)c(=O)c(C(=O)O)cn3C2CC2)C/C1=N\OCF (racemic) | 8 mg/kg

These compounds were tested on Pseudomonas aeruginosa (assay: Antibacterial activity against Pseudomonas aeruginosa 10-1 after 18 hrs by two fold serial dilution method). Settings: 10-1, 18 h.
Assay type: functional
Method in brief: as §1

SMILES | MIC
NCC1CN(c2nc3c(cc2F)c(=O)c(C(=O)O)cn3C2CC2)C/C1=N\OCF (racemic) | 0.5 µg/mL (≈ 1.23 µM)

What follows are compounds tested on Staphylococcus epidermidis (assay: Antibacterial activity against methicillin-resistant Staphylococcus epidermidis 10-4 after 18 hrs by two fold serial dilution method). Settings: 10-4, 18 h.
Assay type: functional
Method in brief: (§3)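 Agar two-fold serial dilution in melted Mueller-Hinton agar, 128 to 0.008 μg/mL. Plates inoculated with 10⁴ cfu, incubated 35 °C for 18 h. MIC taken as lowest concentration giving no visible growth on the plate.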

SMILES | MIC
NCC1CN(c2nc3c(cc2F)c(=O)c(C(=O)O)cn3C2CC2)C/C1=N\OCF (racemic) | 2 µg/mL (≈ 4.91 µM)

Each compound was assayed on Klebsiella pneumoniae (assay: Antibacterial activity against Klebsiella pneumoniae 09-2 after 18 hrs by two fold serial dilution method). Settings: 09-2, 18 h.
Assay type: functional
Method in brief: as §1

SMILES | MIC
NCC1CN(c2nc3c(cc2F)c(=O)c(C(=O)O)cn3C2CC2)C/C1=N\OCF (racemic) | 32 µg/mL (≈ 78.6 µM)

Each compound was assayed on Enterococcus faecium (assay: Antibacterial activity against Enterococcus faecium 09-5 after 18 hrs by two fold serial dilution method). Settings: 09-5, 18 h.
Assay type: functional
Method in brief: as §1

SMILES | MIC
NCC1CN(c2nc3c(cc2F)c(=O)c(C(=O)O)cn3C2CC2)C/C1=N\OCF (racemic) | 32 µg/mL (≈ 78.6 µM)

What follows are compounds tested on Escherichia coli (assay: Antibacterial activity against Escherichia coli 10-2 infected KM mouse systemic infection model assessed as decrease in mouse mortality administered orally twice after 1 and 4 hrs post infection measured up to 7 days). Settings: 10-2, po.
Assay type: functional
Method in brief: as §2

SMILES | ED50
NCC1CN(c2nc3c(cc2F)c(=O)c(C(=O)O)cn3C2CC2)C/C1=N\OCF (racemic) | 8.79 mg/kg

What follows are compounds tested on Klebsiella pneumoniae (assay: Antibacterial activity against Klebsiella pneumoniae 10-3 infected KM mouse systemic infection model assessed as decrease in mouse mortality administered orally twice after 1 and 4 hrs post infection measured up to 7 days). Settings: 10-3, po.
Assay type: functional
Method in brief: as §2

SMILES | ED50
NCC1CN(c2nc3c(cc2F)c(=O)c(C(=O)O)cn3C2CC2)C/C1=N\OCF (racemic) | > 160 mg/kg

Each compound was assayed on Escherichia coli (assay: Antibacterial activity against Escherichia coli 10-1 after 18 hrs by two fold serial dilution method). Settings: 10-1, 18 h.
Assay type: functional
Method in brief: as §1

SMILES | MIC
NCC1CN(c2nc3c(cc2F)c(=O)c(C(=O)O)cn3C2CC2)C/C1=N\OCF (racemic) | 32 µg/mL (≈ 78.6 µM)

The compounds below were run on Staphylococcus aureus (assay: Antibacterial activity against methicillin-sensitive Staphylococcus aureus 10-5 after 18 hrs by two fold serial dilution method). Settings: 10-5, 18 h.
Assay type: functional
Method in brief: as §1

SMILES | MIC
NCC1CN(c2nc3c(cc2F)c(=O)c(C(=O)O)cn3C2CC2)C/C1=N\OCF (racemic) | 0.125 µg/mL (≈ 0.307 µM)

What follows are compounds tested on Escherichia coli (assay: Antibacterial activity against Escherichia coli 10-3 after 18 hrs by two fold serial dilution method). Settings: 10-3, 18 h.
Assay type: functional
Method in brief: as §1

SMILES | MIC
NCC1CN(c2nc3c(cc2F)c(=O)c(C(=O)O)cn3C2CC2)C/C1=N\OCF (racemic) | 16 µg/mL (≈ 39.3 µM)

The compounds below were run on Enterococcus faecium (assay: Antibacterial activity against Enterococcus faecium 09-6 after 18 hrs by two fold serial dilution method). Settings: 09-6, 18 h.
Assay type: functional
Method in brief: as §1

SMILES | MIC
NCC1CN(c2nc3c(cc2F)c(=O)c(C(=O)O)cn3C2CC2)C/C1=N\OCF (racemic) | 0.03 µg/mL (≈ 0.0736 µM)

What follows are compounds tested on Enterococcus faecium (assay: Antibacterial activity against Enterococcus faecium 09-4 after 18 hrs by two fold serial dilution method). Settings: 09-4, 18 h.
Assay type: functional
Method in brief: as §1

SMILES | MIC
NCC1CN(c2nc3c(cc2F)c(=O)c(C(=O)O)cn3C2CC2)C/C1=N\OCF (racemic) | 0.06 µg/mL (≈ 0.147 µM)

The compounds below were run on Staphylococcus epidermidis (assay: Ratio of ciprofloxacin ED50 to compound ED50 for methicillin-resistant Staphylococcus epidermidis 10-4 infected KM mouse systemic infection model). Settings: not given.
Assay type: functional

SMILES | Ratio ED50
NCC1CN(c2nc3c(cc2F)c(=O)c(C(=O)O)cn3C2CC2)C/C1=N\OCF (racemic) | 3.1

What follows are compounds tested on Staphylococcus epidermidis (assay: Antibacterial activity against methicillin-resistant Staphylococcus epidermidis 10-1 after 18 hrs by two fold serial dilution method). Settings: 10-1, 18 h.
Assay type: functional
Method in brief: as §3

SMILES | MIC
NCC1CN(c2nc3c(cc2F)c(=O)c(C(=O)O)cn3C2CC2)C/C1=N\OCF (racemic) | 2 µg/mL (≈ 4.91 µM)

What follows are compounds tested on Escherichia coli (assay: Antibacterial activity against Escherichia coli 09-2 after 18 hrs by two fold serial dilution method). Settings: 09-2, 18 h.
Assay type: functional
Method in brief: as §1

SMILES | MIC
NCC1CN(c2nc3c(cc2F)c(=O)c(C(=O)O)cn3C2CC2)C/C1=N\OCF (racemic) | 32 µg/mL (≈ 78.6 µM)

The compounds below were run on Escherichia coli (assay: Antibacterial activity against Escherichia coli 10-2 after 18 hrs by two fold serial dilution method). Settings: 10-2, 18 h.
Assay type: functional
Method in brief: as §1

SMILES | MIC
NCC1CN(c2nc3c(cc2F)c(=O)c(C(=O)O)cn3C2CC2)C/C1=N\OCF (racemic) | 0.5 µg/mL (≈ 1.23 µM)

Each compound was assayed on Staphylococcus aureus (assay: Antibacterial activity against methicillin-resistant Staphylococcus aureus 10-3 after 18 hrs by two fold serial dilution method). Settings: 10-3, 18 h.
Assay type: functional
Method in brief: as §3

SMILES | MIC
NCC1CN(c2nc3c(cc2F)c(=O)c(C(=O)O)cn3C2CC2)C/C1=N\OCF (racemic) | 32 µg/mL (≈ 78.6 µM)

The compounds below were run on Staphylococcus aureus (assay: Antibacterial activity against methicillin-sensitive Staphylococcus aureus 10-2 after 18 hrs by two fold serial dilution method). Settings: 10-2, 18 h.
Assay type: functional
Method in brief: as §1

SMILES | MIC
NCC1CN(c2nc3c(cc2F)c(=O)c(C(=O)O)cn3C2CC2)C/C1=N\OCF (racemic) | 8 µg/mL (≈ 19.6 µM)

Each compound was assayed on Pseudomonas aeruginosa (assay: Antibacterial activity against Pseudomonas aeruginosa ATCC 27853 after 18 hrs by two fold serial dilution method). Settings: ATCC 27853, 18 h.
Assay type: functional
Method in brief: as §1

SMILES | MIC
NCC1CN(c2nc3c(cc2F)c(=O)c(C(=O)O)cn3C2CC2)C/C1=N\OCF (racemic) | 0.5 µg/mL (≈ 1.23 µM)

What follows are compounds tested on Pseudomonas aeruginosa (assay: Antibacterial activity against Pseudomonas aeruginosa 10-2 after 18 hrs by two fold serial dilution method). Settings: 10-2, 18 h.
Assay type: functional
Method in brief: as §1

SMILES | MIC
NCC1CN(c2nc3c(cc2F)c(=O)c(C(=O)O)cn3C2CC2)C/C1=N\OCF (racemic) | 32 µg/mL (≈ 78.6 µM)

These compounds were tested on Streptococcus pneumoniae (assay: Antibacterial activity against Streptococcus pneumoniae 10-1 after 18 hrs by two fold serial dilution method). Settings: 10-1, 18 h.
Assay type: functional
Method in brief: as §1

SMILES | MIC
NCC1CN(c2nc3c(cc2F)c(=O)c(C(=O)O)cn3C2CC2)C/C1=N\OCF (racemic) | 0.06 µg/mL (≈ 0.147 µM)

Each compound was assayed on Enterococcus faecalis (assay: Antibacterial activity against Enterococcus faecalis 09-1 after 18 hrs by two fold serial dilution method). Settings: 09-1, 18 h.
Assay type: functional
Method in brief: as §1

SMILES | MIC
NCC1CN(c2nc3c(cc2F)c(=O)c(C(=O)O)cn3C2CC2)C/C1=N\OCF (racemic) | 8 µg/mL (≈ 19.6 µM)
